Test results taken from ChEMBL document CHEMBL1944580, “Synthesis of novel sulfonamide-1,2,4-triazoles, 1,3,4-thiadiazoles and 1,3,4-oxadiazoles, as potential antibacterial and antifungal agents. Biological evaluation and conformational analysis studies” (2012).
Values after ≈ are worked out from the molar mass of the structure shown.

Columns and labels:
Aspergillus versicolor [1] = assay: Antifungal activity against Aspergillus versicolor ATCC 11730 treated for 72 hrs followed by sub-cultivated for 5 days by serial dilution method; assay type: functional
Method in brief: (§1)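 MFC obtained after the 72 h, 28 °C malt-broth microdilution (spore inoculum about 1.0 × 10^5 per well, compounds from 1 mg/ml DMSO). 2 µl was serially subcultured into 100 µl broth per well and incubated a further 5 days at 28 °C. MFC is the lowest concentration with no visible growth, taken as 99.5% killing of the original inoculum.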

Staphylococcus aureus [2] = assay: Antibacterial activity against Staphylococcus aureus ATCC 6538 treated for 24 hrs followed by sub-cultivated for 72 hrs by micro dilution method; assay type: functional
Method in brief: (§2)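 2 µl from each well was serially subcultured into 100 µl fresh broth per well and incubated a further 72 h. MBC is the lowest concentration with no visible growth, taken as 99.5% killing of the original inoculum. Streptomycin and ampicillin were the positive controls.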

Trichoderma viride [3] = assay: Antifungal activity against Trichoderma viride IAM 5061 treated for 72 hrs followed by sub-cultivated for 5 days by serial dilution method; assay type: functional; method in brief: as §1
Bacillus cereus [4] = assay: Antibacterial activity against Bacillus cereus clinical isolate treated for 24 hrs followed by sub-cultivated for 72 hrs by micro dilution method; assay type: functional; method in brief: as §2
Escherichia coli [5] = assay: Antibacterial activity against Escherichia coli ATCC 35210 after 24 hrs by micro dilution method; assay type: functional; conditions: ATCC 35210, 24 h
Method in brief: (§3)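 Microdilution MIC in 96-well plates. Bacterial suspensions adjusted in sterile saline to 1.0 × 10^5 CFU/ml, giving 1.0 × 10^4 cfu per well in LB broth. Compounds tested at up to 1 mg/ml. Plates incubated 24 h. MIC taken as the lowest concentration with no visible growth under a binocular microscope. OD at 655 nm was also read against a blank and the positive control. Streptomycin and ampicillin were the positive controls.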

Aspergillus niger [6] = assay: Antifungal activity against Aspergillus niger ATCC 6275 after 72 hrs by serial dilution method; assay type: functional; conditions: ATCC 6275, 72 h
Method in brief: (§4)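 Modified microdilution MIC. Spores were washed from malt agar cultures with sterile 0.85% saline containing 0.1% Tween 80 and adjusted to about 1.0 × 10^5 per 100 µl well in malt broth. Compounds were dissolved in DMSO (1 mg/ml). Plates incubated 72 h at 28 °C. MIC is the lowest concentration with no visible growth under a binocular microscope. Bifonazole and ketoconazole were the references.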

Aspergillus fumigatus [7] = assay: Antifungal activity against Aspergillus fumigatus human isolate treated for 72 hrs followed by sub-cultivated for 5 days by serial dilution method; assay type: functional; method in brief: as §1
Listeria monocytogenes [8] = assay: Antibacterial activity against Listeria monocytogenes NCTC 7973 treated for 24 hrs followed by sub-cultivated for 72 hrs by micro dilution method; assay type: functional; method in brief: as §2
Escherichia coli [9] = assay: Antibacterial activity against Escherichia coli ATCC 35210 treated for 24 hrs followed by sub-cultivated for 72 hrs by micro dilution method; assay type: functional; method in brief: as §2
Listeria monocytogenes [10] = assay: Antibacterial activity against Listeria monocytogenes NCTC 7973 after 24 hrs by micro dilution method; assay type: functional; conditions: NCTC 7973, 24 h; method in brief: as §3
Aspergillus flavus [11] = assay: Antifungal activity against Aspergillus flavus ATCC 9643 after 72 hrs by serial dilution method; assay type: functional; conditions: ATCC 9643, 72 h; method in brief: as §4
Trichoderma viride [12] = assay: Antifungal activity against Trichoderma viride IAM 5061 after 72 hrs by serial dilution method; assay type: functional; conditions: IAM 5061, 72 h; method in brief: as §4
Aspergillus versicolor [13] = assay: Antifungal activity against Aspergillus versicolor ATCC 11730 after 72 hrs by serial dilution method; assay type: functional; conditions: ATCC 11730, 72 h; method in brief: as §4
Micrococcus flavus [14] = assay: Antibacterial activity against Micrococcus flavus ATCC 10240 after 24 hrs by micro dilution method; assay type: functional; conditions: ATCC 10240, 24 h; method in brief: as §3
Bacillus cereus [15] = assay: Antibacterial activity against Bacillus cereus clinical isolate after 24 hrs by micro dilution method; assay type: functional; method in brief: as §3
Penicillium ochrochloron [16] = assay: Antifungal activity against Penicillium ochrochloron ATCC 9112 after 72 hrs by serial dilution method; assay type: functional; conditions: ATCC 9112, 72 h; method in brief: as §4
Aspergillus niger [17] = assay: Antifungal activity against Aspergillus niger ATCC 6275 treated for 72 hrs followed by sub-cultivated for 5 days by serial dilution method; assay type: functional; method in brief: as §1
Talaromyces funiculosus [18] = assay: Antifungal activity against Penicillium funiculosum ATCC 36839 treated for 72 hrs followed by sub-cultivated for 5 days by serial dilution method; assay type: functional; method in brief: as §1
Aspergillus fumigatus [19] = assay: Antifungal activity against Aspergillus fumigatus human isolate after 72 hrs by serial dilution method; assay type: functional; method in brief: as §4
Salmonella typhimurium [20] = assay: Antibacterial activity against Salmonella Typhimurium ATCC 13311 treated for 24 hrs followed by sub-cultivated for 72 hrs by micro dilution method; assay type: functional, Salmonella enterica subsp. enterica serovar Typhimurium; conditions: Salmonella enterica; method in brief: as §2
Penicillium ochrochloron [21] = assay: Antifungal activity against Penicillium ochrochloron ATCC 9112 treated for 72 hrs followed by sub-cultivated for 5 days by serial dilution method; assay type: functional; method in brief: as §1
Fulvia fulva [22] = assay: Antifungal activity against Fulvia fulva treated for 72 hrs followed by sub-cultivated for 5 days by serial dilution method; assay type: functional; method in brief: as §1
Talaromyces funiculosus [23] = assay: Antifungal activity against Penicillium funiculosum ATCC 36839 after 72 hrs by serial dilution method; assay type: functional; conditions: ATCC 36839, 72 h; method in brief: as §4
Fulvia fulva [24] = assay: Antifungal activity against Fulvia fulva after 72 hrs by serial dilution method; assay type: functional; method in brief: as §4
Salmonella typhimurium [25] = assay: Antibacterial activity against Salmonella Typhimurium ATCC 13311 after 24 hrs by micro dilution method; assay type: functional, Salmonella enterica subsp. enterica serovar Typhimurium; conditions: Salmonella enterica, ATCC 13311, 24 h; method in brief: as §3
Pseudomonas aeruginosa [26] = assay: Antibacterial activity against Pseudomonas aeruginosa ATCC 27853 treated for 24 hrs followed by sub-cultivated for 72 hrs by micro dilution method; assay type: functional; method in brief: as §2
Micrococcus flavus [27] = assay: Antibacterial activity against Micrococcus flavus ATCC 10240 treated for 24 hrs followed by sub-cultivated for 72 hrs by micro dilution method; assay type: functional; method in brief: as §2
Enterobacter cloacae [28] = assay: Antibacterial activity against Enterobacter cloacae human isolate after 24 hrs by micro dilution method; assay type: functional; method in brief: as §3
Pseudomonas aeruginosa [29] = assay: Antibacterial activity against Pseudomonas aeruginosa ATCC 27853 after 24 hrs by micro dilution method; assay type: functional; conditions: ATCC 27853, 24 h; method in brief: as §3
Enterobacter cloacae [30] = assay: Antibacterial activity against Enterobacter cloacae human isolate treated for 24 hrs followed by sub-cultivated for 72 hrs by micro dilution method; assay type: functional; method in brief: as §2
Staphylococcus aureus [31] = assay: Antibacterial activity against Staphylococcus aureus ATCC 6538 after 24 hrs by micro dilution method; assay type: functional; conditions: ATCC 6538, 24 h; method in brief: as §3
Aspergillus flavus [32] = assay: Antifungal activity against Aspergillus flavus ATCC 9643 treated for 72 hrs followed by sub-cultivated for 5 days by serial dilution method; assay type: functional; method in brief: as §1

SMILES	MFC (Aspergillus versicolor [1]) [µM]	MBC (Staphylococcus aureus [2]) [µM]	MFC (Trichoderma viride [3]) [µM]	MBC (Bacillus cereus [4]) [µM]	MIC (Escherichia coli [5]) [µM]	MIC (Aspergillus niger [6]) [µM]	MFC (Aspergillus fumigatus [7]) [µM]	MBC (Listeria monocytogenes [8]) [µM]	MBC (Escherichia coli [9]) [µM]	MIC (Listeria monocytogenes [10]) [µM]	MIC (Aspergillus flavus [11]) [µM]	MIC (Trichoderma viride [12]) [µM]	MIC (Aspergillus versicolor [13]) [µM]	MIC (Micrococcus flavus [14]) [µM]	MIC (Bacillus cereus [15]) [µM]	MIC (Penicillium ochrochloron [16]) [µM]	MFC (Aspergillus niger [17]) [µM]	MFC (Talaromyces funiculosus [18]) [µM]	MIC (Aspergillus fumigatus [19]) [µM]	MBC (Salmonella typhimurium [20]) [µM]	further results
CCCCNc1nnc(Cc2cc(OC)c(OC)cc2S(=O)(=O)N(C)C)s1	240 (≈ 99.5 µg/mL)	480 (≈ 199 µg/mL)	120 (≈ 49.7 µg/mL)	240 (≈ 99.5 µg/mL)	480 (≈ 199 µg/mL)	60 (≈ 24.9 µg/mL)	240 (≈ 99.5 µg/mL)	480 (≈ 199 µg/mL)	480 (≈ 199 µg/mL)	240 (≈ 99.5 µg/mL)	120 (≈ 49.7 µg/mL)	60 (≈ 24.9 µg/mL)	120 (≈ 49.7 µg/mL)	240 (≈ 99.5 µg/mL)	240 (≈ 99.5 µg/mL)	120 (≈ 49.7 µg/mL)	120 (≈ 49.7 µg/mL)	240 (≈ 99.5 µg/mL)	120 (≈ 49.7 µg/mL)	240 (≈ 99.5 µg/mL)	MFC (Penicillium ochrochloron [21]): 240 µM (≈ 99.5 µg/mL); MFC (Fulvia fulva [22]): 120 µM (≈ 49.7 µg/mL); MIC (Talaromyces funiculosus [23]): 120 µM (≈ 49.7 µg/mL); MIC (Fulvia fulva [24]): 60 µM (≈ 24.9 µg/mL); MIC (Salmonella typhimurium [25]): 240 µM (≈ 99.5 µg/mL); MBC (Pseudomonas aeruginosa [26]): 480 µM (≈ 199 µg/mL); MBC (Micrococcus flavus [27]): 480 µM (≈ 199 µg/mL); MIC (Enterobacter cloacae [28]): 240 µM (≈ 99.5 µg/mL); MIC (Pseudomonas aeruginosa [29]): 480 µM (≈ 199 µg/mL); MBC (Enterobacter cloacae [30]): 240 µM (≈ 99.5 µg/mL); MIC (Staphylococcus aureus [31]): 480 µM (≈ 199 µg/mL); MFC (Aspergillus flavus [32]): 240 µM (≈ 99.5 µg/mL)
CNc1nnc(Cc2cc(OC)c(OC)cc2S(=O)(=O)N(C)C)o1	450 (≈ 160 µg/mL)	280 (≈ 99.8 µg/mL)	140 (≈ 49.9 µg/mL)	280 (≈ 99.8 µg/mL)	280 (≈ 99.8 µg/mL)	140 (≈ 49.9 µg/mL)	280 (≈ 99.8 µg/mL)	420 (≈ 150 µg/mL)	420 (≈ 150 µg/mL)	420 (≈ 150 µg/mL)	140 (≈ 49.9 µg/mL)	30 (≈ 10.7 µg/mL)	140 (≈ 49.9 µg/mL)	560 (≈ 200 µg/mL)	280 (≈ 99.8 µg/mL)	140 (≈ 49.9 µg/mL)	450 (≈ 160 µg/mL)	280 (≈ 99.8 µg/mL)	140 (≈ 49.9 µg/mL)	420 (≈ 150 µg/mL)	MFC (Penicillium ochrochloron [21]): 450 µM (≈ 160 µg/mL); MFC (Fulvia fulva [22]): 450 µM (≈ 160 µg/mL); MIC (Talaromyces funiculosus [23]): 140 µM (≈ 49.9 µg/mL); MIC (Fulvia fulva [24]): 280 µM (≈ 99.8 µg/mL); MIC (Salmonella typhimurium [25]): 420 µM (≈ 150 µg/mL); MBC (Pseudomonas aeruginosa [26]): 560 µM (≈ 200 µg/mL); MBC (Micrococcus flavus [27]): 840 µM (≈ 299 µg/mL); MIC (Enterobacter cloacae [28]): 700 µM (≈ 249 µg/mL); MIC (Pseudomonas aeruginosa [29]): 420 µM (≈ 150 µg/mL); MBC (Enterobacter cloacae [30]): 840 µM (≈ 299 µg/mL); MIC (Staphylococcus aureus [31]): 280 µM (≈ 99.8 µg/mL); MFC (Aspergillus flavus [32]): 450 µM (≈ 160 µg/mL)
